Drawing on ChEMBL document CHEMBL1128389, “Thiadiazole derivatives: highly potent and specific HIV-1 reverse transcriptase inhibitors” (J Med Chem, 1995), this text covers Selectivity index, CC50 and EC50 for 13 compounds.

pEC50: −log10 of the molar value. Some results are limits rather than exact numbers.

Assay [1] can be described thus: Selectivity index is the ratio of CC50 and EC50 in MT-4 cells. The assay is classed as functional, MT4. Summed up: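 MT-4 cells; selectivity index = CC50 (MTT viability of mock-infected cells) divided by EC50 (inhibition of HIV-1-induced cytopathic effect).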
Assay [2] relates to MT4. In words: Cytotoxic concentration based on the reduction of viability of mock-infected cells. The settings on record: Homo sapiens. In kind it is functional. The method, boiled down:
(§1)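 Mock-infected MT-4 cells; viable cell number determined by MTT method; CC50 = concentration giving 50% reduction of viability.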

In assay [3] the test system is MT4. The assay can be described thus: Compound was evaluated for the inhibition of HIV-1 induced CPE (HTLV-III B strain ) replication in MT-4 cells. In kind it is functional, cell-based. The conditions noted are these: Homo sapiens. Summed up: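 HIV-1 strain HTLV-IIIB in MT-4 cells; EC50 = concentration giving 50% inhibition of virus-induced cytopathic effect; viable cells counted by MTT method.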

In assay [4] the test system is MT4. In words: Compound was evaluated for the inhibition of HIV-1 induced CPE (HTLV-III B strain ) replication in MT-4 cells. The assay is classed as functional, cell-based. The conditions noted are these: Homo sapiens. Summed up:
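HTLV-IIIB strain of HIV-1 in MT-4 cells; activity read as inhibition of virus-induced cytopathic effect, viable cells counted by MTT method; EC50 is the 50% effective concentration.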

In assay [5] the test system is MT4. The assay can be described thus: Cytotoxic concentration based on the reduction of viability of mock-infected MT-4 cells. In kind it is functional. The settings on record: Homo sapiens. Summed up: as §1
The species entered for assay [6] is Homo sapiens. In words: (§2) Selectivity index is the ratio of CC50 and EC50 in peripheral blood lymphocytes (PBL). In kind it is functional. The method, boiled down:
(§3)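 HIV-1 strain HTLV-IIIB in peripheral blood lymphocytes. EC50 is 50% reduction of p24 antigen in culture supernatant. CC50 is 50% loss of viability in mock-infected cells, with viable cells counted by MTT. Index = CC50/EC50.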

Assay [7] relates to MT4. In words: Compound was evaluated for the inhibition of HIV-2 induced CPE (LAV-2EHO strain ) replication in MT-4 cells. The assay is classed as functional, cell-based. The conditions noted are these: Homo sapiens.
The subject of assay [8] is MT4. In words: Selectivity index is the ratio of CC50 and EC50 in MT-4 cells. In kind it is functional, Homo sapiens. Summed up:
(§4)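 HIV-1 strain HTLV-IIIB in MT-4 cells. EC50 is 50% inhibition of virus-induced cytopathic effect. CC50 is 50% loss of viability in mock-infected cells. Viable cells were counted by the MTT method. Index = CC50/EC50.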

Assay [9] has as its system MT4. In words: Cytotoxic concentration based on the reduction of viability of mock-infected MT-4 cells. The assay is classed as functional. The settings on record: Homo sapiens. The method, boiled down: as §1
Assay [10] can be described thus: Selectivity index is the ratio of CC50 and EC50 MT-4 cells. In kind it is functional, MT4. Summed up: as §4
Assay [11] is filed under the species Homo sapiens. In words: Cytotoxic concentration based on the reduction of viability of mock-infected peripheral blood lymphocytes (PBL). In kind it is functional. The method, boiled down:
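Mock-infected peripheral blood lymphocytes; CC50 = concentration giving 50% reduction in viability, viable cells measured by MTT method.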

For assay [12], the species on record is Homo sapiens. The assay can be described thus: Compound was evaluated for the inhibition of HIV-1 (HTLV-III B strain ) replication in peripheral blood lymphocytes (PBL), measured as p24 antigen reduction.
A short description of assay [13]: as §2. In kind it is functional. The method, boiled down: as §3
The species entered for assay [14] is Homo sapiens. In words: Cytotoxic concentration based on the reduction of viability of mock-infected peripheral blood lymphocytes (PBL). The assay is classed as functional. The method, boiled down:
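Mock-infected peripheral blood lymphocytes; viable cell number determined by MTT method; CC50 is the concentration giving 50% reduction of viability.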

Turning to `CN(C)C(=O)Oc1nsnc1-c1ccccc1Cl`, the Selectivity index in assay [1] is listed as 503. In the assay on MT4 [2], this compound came in with a CC50 of 161 µM. Besides, the pEC50 with MT4 [3] is 6.49.

As for `Cc1nsnc1OC(=O)N(C)C`, the Selectivity index in [1] is listed as <1. Moreover, the CC50 in the assay with MT4 [2] is 535 µM. Further, the pEC50 with MT4 [3] was < 3.27.

On to `CN(C)C(=O)Oc1nsnc1-c1ccccc1`, for which the Selectivity index in assay [1] came to 8. The same compound returned a CC50 in the assay with MT4 [2] of 183 µM. The same compound had a negative logarithm of the EC50 (pEC50) with MT4 [3] of 4.64.

Take `Oc1nsnc1-c1c(Cl)cccc1Cl`: in the assay with MT4 [4], the pEC50 is 3.67. The Selectivity index in [1] is recorded as <1. The compound further showed a CC50 with MT4 [2] of 221 µM.

As to `CCCN(C)C(=O)Oc1nsnc1-c1c(Cl)cccc1Cl`, the CC50 in the assay on MT4 [5] turned out to be 131 µM; with MT4 [9] it was 131 µM; in the assay listed under Homo sapiens [11], 150 µM. Also, the Selectivity index in the assay filed under Homo sapiens [6] was 37500; in the assay on MT4 [8], <1; in assay [10], 10077. In addition, the pEC50 in the assay with MT4 [7] is < 3.88; in the assay on MT4 [3], 7.89.

As for `CCN(C)C(=O)Oc1nsnc1-c1c(Cl)cccc1Cl`, in [1], the Selectivity index is given as 3487. For the same compound, the CC50 in the assay with MT4 [2] was 136 µM. The pEC50 with MT4 [3] was 7.41.

As to `CN(C)C(=O)Oc1nsnc1-c1c(Cl)cccc1Cl`, in [1], the Selectivity index is recorded as 604. For the same compound, in the assay on MT4 [2], the midpoint of cytotoxicity, the CC50, lay at 145 µM. The pEC50 in the assay on MT4 [3] is 6.62.

As for `CN(C)C(=O)Oc1cnsn1`, in [1], the Selectivity index is reported as <1. For the same compound, the CC50 in the assay on MT4 [2] turned out to be 560 µM. The pEC50 with MT4 [3] is < 3.25.

Consider `CCCCN(C)C(=O)Oc1nsnc1-c1c(Cl)cccc1Cl`, for which the Selectivity index in assay [1] stood at 744. Also, in the assay on MT4 [2], the cytotoxic concentration (CC50) was 29 µM. The pEC50 in the assay with MT4 [3] was 7.41.

Turning to `CCCCCCN(C)C(=O)Oc1nsnc1-c1c(Cl)cccc1Cl`, the Selectivity index in assay [1] is listed as 160. The compound also gave a CC50 with MT4 [2] of 16 µM. For the same compound, the pEC50 in the assay with MT4 [3] is 7.00.

For `CC(=O)c1ccc(C)cc1NC(C(N)=O)c1c(Cl)cccc1Cl` (centres undefined) [LOVIRIDE], the pEC50 is 6.96 in the assay filed under Homo sapiens [12] and 8.22 in the assay with MT4 [3]. Moreover, the Selectivity index in assay [13] is 436; in assay [1], 22833. Moreover, the CC50 is 48 µM in the assay listed under Homo sapiens [14] and 137 µM in the assay with MT4 [2].

For the compound `Cc1ccnc2c1NC(=O)c1cccnc1N2C1CC1` [NEVIRAPINE], the Selectivity index in [1] amounted to 3973. For the same compound, the CC50 in the assay with MT4 [2] came out at 290 µM. The compound also gave a pEC50 in the assay with MT4 [3] of 7.14.

As to `Cc1cn([C@H]2C[C@H](N=[N+]=[N-])[C@@H](CO)O2)c(=O)[nH]c1=O` [ZIDOVUDINE], the pEC50 in the assay listed under Homo sapiens [12] was 8.52; with MT4 [3], 8.40. Also, in assay [13], the Selectivity index was found to be 27667. Further, the values for the CC50 in the assay filed under Homo sapiens [14] and in the assay with MT4 [2] were 83 µM and 3.2 µM, respectively.

By CC50 is commonly meant the concentration that lowers cell viability or growth by half. A low value points to greater toxicity to the cells. As usually defined, the pEC50 is −log10 of the EC50, conventionally taken in molar units.
